Kd data for one compound are collected here from article PMC6460348 (ChemistryOpen, 2019).

Molecules are shown by their SMILES.

The target in this assay is wild type XIAP‐BIR1 (Homo sapiens, UniProt P98170). As to the kind of experiment: MicroScale Thermophoresis. Format: binding. The method, boiled down: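 Human XIAP-BIR1 domain (wild type, or R62S, D71A, R82S or V86E point mutant made by site-directed mutagenesis), expressed from pET28b and purified. Lysines were covalently dye-labelled, and protein was held at 100 nM. Test compound was added as a two-fold series, final 30 nM–1.0 mM or 300 nM–10 mM. Assay at 24 °C in 50 mM Tris-HCl pH 8, 200 mM NaCl, 10 % glycerol, 10 mM DTT, 0.05 % Tween20, with 20 % LED and medium MST power. Kd was fitted from unbound/bound response values.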
Background: In MST a laser heats a spot of the sample, and binding alters the fluorescence response.

Chain of wild type XIAP‐BIR1 (P98170 10-99 limits assumed): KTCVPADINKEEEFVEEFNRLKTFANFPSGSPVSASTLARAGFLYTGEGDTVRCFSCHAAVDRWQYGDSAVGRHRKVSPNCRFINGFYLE

In general, Kd refers to the free concentration of one partner at which half of the binding sites on the other are occupied at equilibrium, for simple one-to-one binding. For the compound `Cc1ccc(C(=O)Nc2ccc(S(=O)(=O)O)c3cc(S(=O)(=O)O)cc(S(=O)(=O)O)c23)cc1NC(=O)c1cccc(NC(=O)Nc2cccc(C(=O)Nc3cc(C(=O)Nc4ccc(S(=O)(=O)O)c5cc(S(=O)(=O)O)cc(S(=O)(=O)O)c45)ccc3C)c2)c1` [Suramin], binding was put at a Kd of 612 ± 109 µM.
